Experiments:
Assay type in all cases: functional
Rattus norvegicus [1] = experiment: Cataleptogenic potency in im dosed albino rat assessed as reversal of imposed position administered 4 doses at quarter log intervals measured 60 to 180 mins post dose
Method in brief: (§1)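 Male albino rats (about 180 g average), groups of six, each given a single intramuscular injection into the gastrocnemius, about 0.1 ml/kg. Saline-injected controls. One observer scored forepaw-elevation catalepsy. CD50 was the dose giving 50% of the maximum catalepsy score (9 of 18 points), estimated by probit analysis. Doses were expressed as free base. Relative potency was calculated against fluphenazine as 1.0.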

Mus musculus [2] = experiment: Cataleptogenic potency in iv dosed albino mouse assessed as reversal of imposed position administered 4 doses at quarter log intervals measured 60 to 180 mins post dose
Method in brief: (§2)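 Male albino mice (20–25 g), six per dose, given intravenous aqueous solutions (PEG 200 for one analog). Distilled water served as the negative control. About four doses were spaced at quarter-log intervals, chosen from a preliminary gross observation screen. At 60, 120 and 180 min, mice were placed with forepaws elevated 5 cm and each forepaw was scored, maximum 3. Three observers scored the mice. CD50 came from probit analysis, with doses as free base. Relative potency was calculated against fluphenazine as 1.0.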

Mus musculus [3] = experiment: Cataleptogenic potency in iv dosed albino mouse assessed as reversal of imposed position administered 4 doses at quarter log intervals measured 60 to 180 mins post dose relative to fluphenazine; method in brief: as §2
Rattus norvegicus [4] = experiment: Cataleptogenic potency in im dosed albino rat assessed as reversal of imposed position administered 4 doses at quarter log intervals measured 60 to 180 mins post dose relative to fluphenazine; method in brief: as §1

Row | Structure (SMILES) | ED50 (Rattus norvegicus [1]) | ED50 (Mus musculus [2]) | Ratio (Mus musculus [3]) | Ratio (Rattus norvegicus [4])
1 | OCCN1CCN(CCCN2c3ccccc3Sc3ccc(C(F)(F)F)cc32)CC1 [FLUPHENAZINE] | 0.39 µmol/kg | 0.29 µmol/kg | – | –
2 | N#CC(C#N)=Cc1ccc2c(c1)N(CCCN1CCN(CCO)CC1)c1ccccc1S2 | – | 28 µmol/kg | 0.078 | –
3 | O=[N+]([O-])/C=C/c1ccc2c(c1)N(CCCN1CCN(CCO)CC1)c1ccccc1S2 | – | > 57 µmol/kg | <0.011 | –
4 | N#Cc1ccc2c(c1)N(CCCN1CCN(CCO)CC1)c1ccccc1S2 | 0.61 µmol/kg | 0.41 µmol/kg | 0.7 | 0.65
5 | O=[N+]([O-])c1ccc2c(c1)N(CCCN1CCN(CCO)CC1)c1ccccc1S2 | 0.17 µmol/kg | 2.2 µmol/kg | 0.92 | 3.2
